≈ marks a conversion by molar mass, not a printed value.
Experiments:
[1] = test system: E. coli ATCC 25922; assay: In vitro screening, % growth inhibition at 250 μg/mL; assay type: cell-based, Escherichia coli; details: for inhibition at 250 µg/mL: Escherichia coli, ATCC25922, 24 h, read-out: % inhibition at 250 μg/mL
How it was run: (§1)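 Test compounds dissolved in DMSO and diluted in test medium. Mid-log cultures diluted in nutrient broth to McFarland standard and treated with 250 μg/mL in 96-well plates, 37 °C, 160 rpm, 24 h. Growth read as OD at 580 nm; % inhibition calculated from absorbance against untreated growth. Run twice on different occasions.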

[2] = test system: S. pneumoniae MTCC 655; assay: as above; assay type: cell-based, Streptococcus pneumoniae; details: for inhibition at 250 µg/mL: Streptococcus pneumoniae, MTCC655, 24 h, read-out: % inhibition at 250 μg/mL
How it was run: as §1

[3] = test system: P. auroginosa MTCC 2453; assay: as above; assay type: cell-based, Pseudomonas auroginosa; details: for inhibition at 250 µg/mL: Pseudomonas, MTCC2453, 24 h, read-out: % inhibition at 250 μg/mL
How it was run: as §1

[4] = test system: E. faecalis MTCC 439; assay: as above; assay type: cell-based, Enterococcus faecalis; details: for inhibition at 250 µg/mL: Enterococcus faecalis, MTCC439, 24 h, read-out: % inhibition at 250 μg/mL
How it was run: as §1

[5] = test system: E. coli; assay: Growth kinetic studies; assay type: cell-based, Escherichia coli; details: 2MIC and MIC
[6] = test system: S. pneumoniae MTCC 655; assay: Spot assay; assay type: cell-based, Streptococcus pneumoniae; details: 2MIC, 6 h exposure
How it was run: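 Mid-log S. pneumoniae MTCC 655 harvested and diluted in sterile PBS to McFarland standard. 2 mL suspension exposed to test compound at 2MIC, MIC or 0.5MIC, 37 °C, 160 rpm, 6 h. 2 μL spots put on nutrient agar, 37 °C for 24 h, growth scored +/−. Ciprofloxacin-treated positive and untreated negative controls. Triplicate, three occasions.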

[7] = test system: E. faecalis MTCC 439; assay: MIC by broth microdilution; assay type: cell-based; details: Enterococcus faecalis, MTCC439
[8] = test system: E. faecalis; assay: Synergistic assay with ciprofloxacin; assay type: cell-based, Enterococcus faecalis
[9] = test system: E. coli ATCC 25922; assay: MIC by broth microdilution; assay type: cell-based; details: Escherichia coli, ATCC25922
[10] = test system: E. coli; assay: Time–kill curve assay; assay type: cell-based, Escherichia coli
How it was run: (§2)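 Nutrient broth inoculated with about 2 × 10^6 cells of fresh culture, two-fold diluted and exposed to test compound at MIC or 2MIC; untreated control included. Incubation at 37 °C, 160 rpm. At 0, 2, 4, 8 and 24 h, 100 μL was diluted in sterile saline, 50 μL plated on nutrient agar and colonies counted after 24 h at 37 °C. Duplicate; mean log10 CFU/mL plotted against time.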

[11] = test system: S. pneumoniae MTCC 655; assay: MIC by broth microdilution; assay type: cell-based; details: Streptococcus pneumoniae, MTCC655
[12] = test system: S. pneumoniae; assay: Growth kinetic studies; assay type: cell-based, Streptococcus pneumoniae; details: 2MIC and MIC
[13] = test system: E. coli biofilm; assay: Biofilm formation assessment by SEM; assay type: cell-based, Escherichia coli; details: 24 h
How it was run: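 Sterile glass pieces (10 mm2) placed in nutrient broth with 0.5% extra glucose and inoculated with fresh E. coli primary culture. […] Glass washed with PBS and fixed overnight in 2.5% glutaraldehyde/2% paraformaldehyde in 0.1 M phosphate buffer pH 7.4. Washed, dried, imaged by SEM; untreated control included.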

[14] = test system: S. typhimurium; assay: Synergistic assay with ciprofloxacin; assay type: cell-based, Salmonella typhimurium
[15] = test system: E. coli biofilm; assay: Biofilm assessment by XTT assay; assay type: cell-based, Escherichia coli; details: for reduction in absorbance (biofilm, XTT): 24 h
How it was run: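 Biofilms grown from 100 μL standardized cell suspension in nutrient broth with 0.5% extra glucose, 37 °C, 24 h, static. […] Washed again, XTT salt added for 90 min at 37 °C in the dark, A490 read. % inhibition taken from dose–response curves.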

[16] = test system: S. pneumoniae; assay: Time–kill curve assay; assay type: cell-based, Streptococcus pneumoniae; details: up to 24 h
How it was run: as §2

[17] = test system: E. coli; assay: Synergistic assay with ciprofloxacin; assay type: cell-based, Escherichia coli
[18] = test system: S. typhimurium MTCC 3224; assay: MIC by broth microdilution; assay type: cell-based; details: Salmonella enterica, MTCC3224|TYPHIMURIUM
[19] = test system: E. coli ATCC 25922; assay: Disk diffusion assay; assay type: cell-based, Escherichia coli
[20] = test system: S. pneumoniae; assay: Synergistic assay with ciprofloxacin; assay type: cell-based, Streptococcus pneumoniae
[21] = test system: P. aeruginosa; assay: Synergistic assay with ciprofloxacin; assay type: cell-based
[22] = test system: S. typhimurium MTCC 3224; assay: In vitro screening, % growth inhibition at 250 μg/mL; assay type: cell-based, Salmonella typhimurium; details: 24 h
How it was run: as §1

[23] = test system: S. pneumoniae biofilm; assay: Biofilm assessment by XTT assay; assay type: cell-based, Streptococcus pneumoniae
[24] = test system: P. auroginosa MTCC 2453; assay: MIC by broth microdilution; assay type: cell-based, Pseudomonas auroginosa; details: Pseudomonas, MTCC2453
[25] = test system: S. pneumoniae MTCC 655; assay: Disk diffusion assay; assay type: cell-based, Streptococcus pneumoniae
[26] = test system: E. coli cells; assay: Confocal laser microscopy with DAPI staining; assay type: cell-based, Escherichia coli; details: MIC of 4l for 3 h
[27] = Hemolytic assay; assay type: cell-based; details: human, human red blood cells (erythrocytes/PBS suspension)
How it was run: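 Human blood from a healthy donor was collected in EDTA and spun at 2000 rpm for 10 min at room temperature. Erythrocytes were PBS-washed, made into a 10% (v/v) suspension and diluted 1:10. Test compound (400–3.125 μg/mL in PBS) mixed with an equal volume of this suspension, 1 h at 37 °C, then spun.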

[28] = E. faecalis, 4l combined with CIP
[29] = S. typhimurium, 4l combined with CIP
[30] = S. pneumoniae, 4l combined with CIP
[31] = P. aeruginosa, 4l combined with CIP

For `CNC1=C([N+](=O)[O-])C2(C(=O)Nc3ccc([N+](=O)[O-])cc32)C2=C(CC(C)(C)CC2=O)O1` (stereo not shown) [Compound 4d], the inhibition at 250 µg/mL [1] was 36.1%, the inhibition at 250 µg/mL [2] was 23.2% and the inhibition at 250 µg/mL [3] was 52.5%. The inhibition at 250 µg/mL [4] was 30.4%.
For `CNC1=C([N+](=O)[O-])C2(C(=O)Nc3ccccc32)c2c(c3ccccc3oc2=O)O1` (stereo not shown) [Compound 4i], the inhibition at 250 µg/mL [1] was 15.4%, the inhibition at 250 µg/mL [2] was 1.96% and the inhibition at 250 µg/mL [3] was 6.58%. For the same compound, the inhibition at 250 µg/mL [4] was 7.5%.
Compound `CNC1=C([N+](=O)[O-])C2(C(=O)Nc3ccc(Cl)cc32)c2c(c3ccccc3oc2=O)O1` (stereo not shown) [Compound 4j] has an inhibition at 250 µg/mL [1] of 45.8%, an inhibition at 250 µg/mL [2] of 27.8% and an inhibition at 250 µg/mL [3] of 23.1%. The inhibition at 250 µg/mL [4] was 27.2%.
`CNC1=C([N+](=O)[O-])C2(C(=O)Nc3ccc(Br)cc32)c2c(c3ccccc3oc2=O)O1` (stereo not shown) [Compound 4k] showed an inhibition at 250 µg/mL [1] of 32%, an inhibition at 250 µg/mL [2] of 19.7% and an inhibition at 250 µg/mL [3] of 4.61%. For the same compound, the inhibition at 250 µg/mL [4] was 18.1%.
For `CNC1=C([N+](=O)[O-])C2(C(=O)Nc3ccccc32)C2=C(O1)C(=O)c1ccccc1C2=O` (stereo not shown) [Compound 4l], the “% inhibition at 250 μg/mL” value ([1]; E. coli ATCC 25922, 250 μg/mL, 24 h) was “complete inhibition”, the inhibition at 250 µg/mL [1] was 100% and the “continuous lag phase (no substantial growth)” value [5] was 24 h. The “growth in spot assay (in words)” value [6] was “no S. pneumoniae growth”, the MIC [7] was 250 µg/mL (≈ 620 µM) and the FICI [8, 28] was 0.27. For the same compound, the MIC in combination [8, 28] was 3.90 µg/mL, the mode of interaction [8, 28] was “synergistic (Synergy and antagonism were defined by FIC indices of <0.5 and >4, respectively)” and the MIC ([8]; Enterococcus faecalis, read-out: MIC alone) was 250 µg/mL. The MIC [9] was 125 µg/mL (≈ 310 µM), the “killing activity (time–kill)” value ([10]; 2MIC, after 24 h) was “complete eradication” and the “killing activity (time–kill)” value ([10]; MIC, up to 24 h) was “significant decrease in log10 CFU/mL”. The MIC [11] was 125 µg/mL (≈ 310 µM), the “continuous lag phase (no substantial growth)” value [12] was 24 h and the “biofilm appearance under SEM” value ([13]; 2MIC) was “very few scattered bacterial cells”. The “biofilm appearance under SEM” value ([13]; MIC) was “significant damage in biofilm formation”, the FICI [14, 29] was 1.01 and the MIC in combination [14, 29] was 3.90 µg/mL. The mode of interaction [14, 29] was “indifferent (An FIC index result of >0.5 but <4 was considered indifferent)”, the MIC ([14]; Salmonella enterica, TYPHIMURIUM, read-out: MIC alone) was 250 µg/mL and the “reduction in absorbance (biofilm, XTT)” value ([15]; 2MIC (by order)) was 80%. For the same compound, the “reduction in absorbance (biofilm, XTT)” value ([15]; 4MIC (first of 4MIC, 2MIC, MIC by order)) was 97%, the “reduction in absorbance (biofilm, XTT)” value ([15]; MIC (by order)) was 77% and the “effect on biofilm formation (XTT)” value ([15]; sub-MIC: MIC/2, MIC/4, MIC/8) was “significant reduction in biofilm formation”. For the same compound, the “killing activity (time–kill)” value ([16]; 2MIC) was “almost completely killed bacterial cells”, the “killing activity (time–kill)” value ([16]; MIC) was “significant decrease in log10 CFU/mL” and the “% inhibition at 250 μg/mL” value ([2]; S. pneumoniae MTCC 655, 250 μg/mL, 24 h) was “complete inhibition”. It also gave an inhibition at 250 µg/mL [2] of 100%, an FICI ([17]; E. coli, 4l combined with CIP) of 0.53 and an MIC in combination ([17]; E. coli, 4l combined with CIP) of 3.90 µg/mL. For the same compound, the MIC ([17]; Escherichia coli, read-out: MIC alone) was 125 µg/mL, the MIC [18] was 250 µg/mL (≈ 620 µM) and the “additional opaque zone of inhibition” value ([19]; 2MIC, MIC and 0.5MIC disks) was 3 ± 1 mm. The “clear zone of inhibition” value ([19]; disk with 0.5MIC (62.5 μg/mL)) was 14 mm, the “clear zone of inhibition” value ([19]; disk with 2MIC (250 μg/mL)) was 18 mm and the “clear zone of inhibition” value ([19]; disk with MIC (125 μg/mL)) was 17 mm. For the same compound, the FICI [20, 30] was 0.29, the MIC in combination [20, 30] was 3.90 µg/mL and the mode of interaction [20, 30] was “synergistic (Synergy and antagonism were defined by FIC indices of <0.5 and >4, respectively)”. It also gave an MIC ([20]; Streptococcus pneumoniae, read-out: MIC alone) of 125 µg/mL, an FICI [21, 31] of 1.06 and an MIC in combination [21, 31] of 15.63 µg/mL. The mode of interaction [21, 31] was “indifferent (An FIC index result of >0.5 but <4 was considered indifferent)”, the MIC ([21]; Pseudomonas aeruginosa, read-out: MIC alone) was 250 µg/mL and the “% inhibition at 250 μg/mL” value [22] was “complete inhibition”. For the same compound, the “% inhibition at 250 μg/mL” value ([3]; P. auroginosa MTCC 2453, 250 μg/mL, 24 h) was “complete inhibition”, the inhibition at 250 µg/mL [3] was 100% and the “effect on biofilm formation (XTT)” value ([23]; even at MIC, 24 h) was “almost completely disrupted biofilm formation”. For the same compound, the “effect on biofilm formation (XTT)” value ([23]; sub-MIC: MIC/2, MIC/4, MIC/8) was “significant reduction in biofilm formation”, the MIC [24] was 125 µg/mL (≈ 310 µM) and the “additional opaque zone of inhibition” value ([25]; 2MIC, MIC and 0.5MIC disks) was 3 ± 1 mm. The “clear zone of inhibition” value ([25]; disk with 0.5MIC (62.5 μg/mL)) was 14 mm, the “clear zone of inhibition” value ([25]; disk with 2MIC (250 μg/mL)) was 17 mm and the “clear zone of inhibition” value ([25]; disk with MIC (125 μg/mL)) was 15 mm. For the same compound, the “% inhibition at 250 μg/mL” value ([4]; E. faecalis MTCC 439, 250 μg/mL, 24 h) was “complete inhibition”, the inhibition at 250 µg/mL [4] was 100% and the “effect on E. coli cells under confocal microscopy (DAPI)” value [26] was “reduction in the number of living cells”. The hemolysis at 1 h, 100 μg/mL [27] was 13%, the hemolysis at 1 h, 200 μg/mL [27] was 20% and the hemolysis at 1 h, 400 μg/mL [27] was 32%.
